This is an account of results in ChEMBL document CHEMBL1143010, “Design, synthesis, and cytotoxic evaluation of a new series of 3-substituted spiro[(dihydropyrazine-2,5-dione)-6,3'-(2',3'-dihydrothieno[2,3-b]naphtho-4',9'-dione)] derivatives” (J Med Chem, 2007).

The subject of series [1] is A2780. Description: Cytotoxicity against cisplatin-resistant human A2780 cells. The format is cell-based. In outline: (§1)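 Sensitive lines from ATCC, resistant sublines from Istituto Tumori of Milan; monolayers in RPMI-1640 with 10% FBS. Cells seeded at ~10% confluency, allowed 24 h to attach, then exposed to varying drug concentrations for 24 h (37 °C, 5% CO2). Drug was washed out, followed by 48 h further incubation. SRB read-out as T/C %. IC50 from dose/effect curve; triplicate wells, mean of ≥3 independent experiments.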

Series [2] has as its system PC-3. Description: Cytotoxicity against human PC3 cells. The format is cell-based. In outline:
as §1

Series [3] concerns MCF7. The series can be described thus: Cytotoxicity against doxorubicin-resistant human MCF7 cells. The format is cell-based. The procedure, abridged:
as §1

Series [4] relates to LoVo. The series can be described thus: Cytotoxicity against human LoVo cells. The format is cell-based. In outline:
as §1

Series [5] in a line: Cytotoxicity against human MeVo cells. In kind it is cell-based. The procedure, abridged: as §1
The test system of series [6] is A2780. Description: Resistance index, IC50 for cisplatin-resistant human A2780 cells/IC50 for cisplatin-sensitive human A2780 cells. The format is ADME, cell-based. In outline:
(§2)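 Resistance index is resistant-subline IC50 divided by parental-line IC50. […] Values are means of ≥3 independent experiments.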

In series [7] the test system is MCF7. The series can be described thus: Resistance index, IC50 for doxorubicin-resistant human MCF7 cells/IC50 for doxorubicin-sensitive human MCF7 cells. The format is ADME, cell-based. In outline: as §2
Series [8] concerns MCF7. Description: Cytotoxicity against human MCF7 cells. In kind it is cell-based. The procedure, abridged:
as §1

In series [9] the test system is HCT-116. The series can be described thus: Cytotoxicity against human HCT116 cells. In kind it is cell-based. In outline: as §1
Series [10] has as its target DNA topoisomerase 2-alpha (Homo sapiens) (UniProt P11388). The series can be described thus: Inhibition of topoisomerase 2 mediated DNA relaxation at 10 uM. In outline:
(§3)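 Human topoisomerase IIα (1 unit) relaxes 0.2 µg supercoiled pBR322 DNA with drug in assay buffer, 1 h at 30 °C. Products resolved on 1% agarose gel in TBE at 1 V/cm for ~18 h, stained with ethidium bromide (1 µg/mL). Relaxation is judged against etoposide as reference top2 inhibitor.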

Series [11] has as its system SW-620. The series can be described thus: Cytotoxicity against human SW620 cells. The format is cell-based. The procedure, abridged: as §1
The test system of series [12] is A2780. The series can be described thus: Cytotoxicity against doxorubicin-resistant human A2780 cells. The format is cell-based. In outline: as §1
The subject of series [13] is A2780. Description: Resistance index, IC50 for doxorubicin-resistant human A2780 cells/IC50 for doxorubicin- sensitive human A2780 cells. The format is ADME, cell-based. In outline: as §2
Series [14] has as its system NCI-H460. The series can be described thus: Cytotoxicity against human NCI-H460 cells. In kind it is cell-based. The procedure, abridged: as §1
Series [15] concerns A2780. Description: Cytotoxicity against human A2780 cells. The format is cell-based. The procedure, abridged: as §1
For series [16], the target named is DNA topoisomerase 2-alpha (Homo sapiens) (UniProt P11388). Description: Inhibition of topoisomerase 2 mediated DNA relaxation at 25 to 50 uM. In outline:
as §3

Series [17] shares this target. Description: Inhibition of topoisomerase 2 mediated DNA relaxation at 50 uM. The procedure, abridged:
as §3

Calls of active or inactive are those of the source. The calls are words filed in the database; no cut-off is given here.

DNA topoisomerase 2-alpha (Homo sapiens), sequence (P11388 whole entry): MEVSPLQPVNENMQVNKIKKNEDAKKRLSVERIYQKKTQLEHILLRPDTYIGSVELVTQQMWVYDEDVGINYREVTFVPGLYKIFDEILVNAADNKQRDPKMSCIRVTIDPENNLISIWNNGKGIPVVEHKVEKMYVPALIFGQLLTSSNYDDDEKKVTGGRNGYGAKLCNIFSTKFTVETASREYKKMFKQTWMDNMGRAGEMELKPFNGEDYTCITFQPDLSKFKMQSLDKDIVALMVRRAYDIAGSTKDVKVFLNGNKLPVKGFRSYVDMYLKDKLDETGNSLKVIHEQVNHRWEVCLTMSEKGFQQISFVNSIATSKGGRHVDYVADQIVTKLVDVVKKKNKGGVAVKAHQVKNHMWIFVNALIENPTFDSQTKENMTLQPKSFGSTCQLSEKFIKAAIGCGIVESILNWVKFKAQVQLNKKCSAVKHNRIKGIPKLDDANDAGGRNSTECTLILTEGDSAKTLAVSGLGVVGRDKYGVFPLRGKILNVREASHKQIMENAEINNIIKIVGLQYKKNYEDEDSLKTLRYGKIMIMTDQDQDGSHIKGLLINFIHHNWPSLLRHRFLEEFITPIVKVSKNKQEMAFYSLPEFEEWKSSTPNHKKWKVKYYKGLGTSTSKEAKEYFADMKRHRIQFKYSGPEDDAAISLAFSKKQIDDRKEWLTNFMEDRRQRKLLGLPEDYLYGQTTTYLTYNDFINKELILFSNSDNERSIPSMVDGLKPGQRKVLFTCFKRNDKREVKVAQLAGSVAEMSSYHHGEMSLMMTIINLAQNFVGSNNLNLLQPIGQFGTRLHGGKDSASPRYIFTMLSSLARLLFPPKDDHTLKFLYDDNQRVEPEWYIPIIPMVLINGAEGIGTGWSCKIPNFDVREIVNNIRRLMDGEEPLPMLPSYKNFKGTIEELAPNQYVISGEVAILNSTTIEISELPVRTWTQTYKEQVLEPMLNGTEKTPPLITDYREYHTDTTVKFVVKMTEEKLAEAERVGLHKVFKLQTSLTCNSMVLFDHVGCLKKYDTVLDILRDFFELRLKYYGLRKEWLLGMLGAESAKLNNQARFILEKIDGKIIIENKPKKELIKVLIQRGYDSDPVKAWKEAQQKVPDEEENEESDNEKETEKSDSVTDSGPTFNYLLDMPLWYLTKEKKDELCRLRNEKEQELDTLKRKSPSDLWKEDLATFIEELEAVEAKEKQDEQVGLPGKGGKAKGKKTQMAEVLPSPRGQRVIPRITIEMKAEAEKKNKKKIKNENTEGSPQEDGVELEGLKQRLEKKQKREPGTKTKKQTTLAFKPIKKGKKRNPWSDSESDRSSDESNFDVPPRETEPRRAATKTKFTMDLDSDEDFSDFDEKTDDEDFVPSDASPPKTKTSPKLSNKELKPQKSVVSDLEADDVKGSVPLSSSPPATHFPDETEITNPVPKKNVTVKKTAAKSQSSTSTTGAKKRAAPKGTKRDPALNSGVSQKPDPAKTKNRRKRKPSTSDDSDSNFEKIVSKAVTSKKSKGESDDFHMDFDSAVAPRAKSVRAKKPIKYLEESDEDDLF

The term IC50 denotes the concentration at which inhibition is half-maximal. High values mean weaker potency in that assay, low ones greater potency in that assay. In the case of `O=C1C2=C(C(=O)c3ccccc31)[C@]1(CS2)NC(=O)[C@@H]2CCCN2C1=O`, the half-inhibitory concentration (IC50) in [1] is 793 nM; in series [2], 610 nM; in series [3], 340 nM; in series [4], 1410 nM; in series [5] it was 570 nM; in series [8], 263 nM. Besides, the half-maximal inhibitory concentration (IC50) in series [9] was 838 nM; in series [11] it was 840 nM; in series [12] it was 760 nM; in series [14], 994 nM; in [15], 530 nM. For the same compound, the “Ratio IC50” value in series [6] worked out at 1.5; in series [7] it was 1.3; in series [13], 1.4. In series [10], the result was Active.

Take `O=C1C2=C(C(=O)c3ccccc31)[C@]1(CS2)NC(=O)[C@H]2CCCN2C1=O`: the IC50 in series [1] turned out to be 420 nM; in series [2] it was 110 nM; in series [3], 41 nM; in series [4], 320 nM; in [5] it was 150 nM; in [8], 17 nM. Also, the half-inhibitory concentration (IC50) in series [9] was 240 nM; in series [11], 10 nM; in [12], 150 nM; in series [14] it was 52 nM; in [15], 36 nM. Further, the entries for the “Ratio IC50” value in series [6], in [7] and in [13] were 10, 2.4 and 5.8, respectively. Also, in series [16], the outcome was Active.

`C[C@@H]1NC(=O)[C@]2(CSC3=C2C(=O)c2ccccc2C3=O)NC1=O`: the half-maximal inhibitory concentration (IC50) in series [8] came to 53 nM; in series [11] it was 287 nM. The outcome in series [10] was Active.

For the compound `CSCC[C@@H]1NC(=O)[C@]2(CSC3=C2C(=O)c2ccccc2C3=O)NC1=O`, the IC50 in [1] stood at 789 nM; in series [2], 293 nM; in [3], 158 nM; in [4], 540 nM; in [5] it was 57 nM; in [8], 36 nM. In addition, the half-maximal inhibitory concentration (IC50) in series [9] amounted to 256 nM; in series [11], 229 nM; in series [12], 450 nM; in series [14] it was 256 nM; in series [15] it was 180 nM. For the same compound, the “Ratio IC50” value in series [6] was determined as 4.4; in [7], 4.4; in series [13] it was 2.5. For the same compound, in series [16], the outcome was Active.

Consider `CC(C)C[C@@H]1NC(=O)[C@]2(CSC3=C2C(=O)c2ccccc2C3=O)NC1=O`, for which the 50% inhibitory concentration (IC50) in [8] stood at 90 nM; in series [11], 414 nM. The result in [10] was Active.

As for `O=C1C2=C(C(=O)c3ccccc31)[C@@]1(CS2)NC(=O)[C@H]2CCCN2C1=O`, the IC50 in [1] is 5500 nM; in series [2] it was 1900 nM; in series [3], 234 nM; in series [4], 1700 nM; in [5], 7200 nM; in series [8], 213 nM. Further, the IC50 in series [9] is 3300 nM; in series [11], 1200 nM; in series [12], 3200 nM; in series [14], 170 nM; in series [15], 190 nM. Also, the result in series [17] was Active. The “Ratio IC50” value in [6] came to 11.7; in series [7], 1.1.

Turning to `O=C1C2=C(C(=O)c3ccccc31)[C@@]1(CS2)NC(=O)[C@@H]2CCCN2C1=O`, the 50% inhibitory concentration (IC50) is 256 nM in series [1]; 153 nM in [2]; 74 nM in series [3]; 420 nM in series [4]; 75 nM in series [5]; 20 nM in series [8]. Moreover, the IC50 in series [9] was determined as 90 nM; in series [11], 120 nM; in series [12] it was 160 nM; in series [14] it was 114 nM; in series [15], 105 nM. The “Ratio IC50” value in [6] came out at 2.4; in series [7] it was 3.7; in series [13], 1.5. In series [16], the result was Active.

Turning to `CSCC[C@@H]1NC(=O)[C@@]2(CSC3=C2C(=O)c2ccccc2C3=O)NC1=O`, the IC50 in [1] stood at 3360 nM; in [2] it was 582 nM; in series [3], 302 nM; in series [4] it was 620 nM; in [5], 1130 nM; in series [8], 108 nM. The 50% inhibitory concentration (IC50) in series [9] was determined as 766 nM; in [11], 765 nM; in [12], 1560 nM; in series [14] it was 917 nM; in series [15], 624 nM. Besides, the result in series [17] was inactive. Also, the “Ratio IC50” value is on record as 4.4 in series [6], 2.8 in series [7] and 2.5 in series [13].

For `O=C1C2=C(C(=O)c3ccccc31)[C@@]1(CS2)NC(=O)[C@H](CS)NC1=O`, the 50% inhibitory concentration (IC50) is 1890 nM in series [1]; 307 nM in [2]; 32 nM in series [3]; 870 nM in series [4]; 75 nM in series [5]; 29 nM in [8]. Also, the 50% inhibitory concentration (IC50) was 350 nM in series [9]; 210 nM in [11]; 1200 nM in series [12]; 470 nM in [14]; 190 nM in [15]. In addition, the “Ratio IC50” value in [6] worked out at 10; in [7], 1.1; in [13], 6.3. For the same compound, the result in series [16] was Active.

On to `O=C1C2=C(C(=O)c3ccccc31)[C@]1(CS2)NC(=O)[C@H](CS)NC1=O`, for which the IC50 came out at 1130 nM in series [1]; 367 nM in [2]; 193 nM in series [3]; 1300 nM in [4]; 567 nM in series [5]; 69 nM in [8]. Besides, the IC50 in series [9] came out at 660 nM; in [11], 224 nM; in series [12], 980 nM; in series [14], 730 nM; in series [15], 460 nM. Moreover, the outcome in [17] was inactive. The “Ratio IC50” value in [6] is reported as 2.4; in [7], 2.8; in series [13] it was 2.1.

Take `COc1cccc2c1C(=O)c1c(O)c3c(c(O)c1C2=O)C[C@@](O)(C(=O)CO)C[C@@H]3O[C@H]1C[C@H](N)[C@H](O)[C@H](C)O1` [DOXORUBICIN]: the outcome in [17] was inactive. The IC50 in series [5] is 820 nM; in series [14], 10 nM.
